In ChEMBL document CHEMBL4304758, “Development of Peptide-Based Sirtuin Defatty-Acylase Inhibitors Identified by the Fluorescence Probe, SFP3, That Can Efficiently Measure Defatty-Acylase Activity of Sirtuin” (J Med Chem, 2019) one finds inhibition and Activity data, which are given here for 12 compounds.

Structures are written as SMILES. Counter-ions that a name gives are not always drawn. Active and inactive are the calls of the source. The rule behind the calls is not given here. Residues, ends and D or L forms follow the SMILES beside them. *: point of attachment. Phenylacetyl(4-E-phenylazo) = O=C(Cc1ccc(/N=N/c2ccccc2)cc1)*; X5 = CCN(CC)c1ccc(/N=N/c2ccc(CC(=O)*)cc2)cc1; X2 = CN(C)c1ccc(/N=N/c2ccc(C(=O)*)cc2)cc1; Tfa = O=C(C(F)(F)F)*

Usually inhibition stands for the drop in the measured response relative to a control, in per cent.

Test [1] has as its target T1, NAD-dependent protein deacetylase sirtuin-3, mitochondrial (Homo sapiens) (UniProt Q9NTG7).
T1 sequence (whole entry): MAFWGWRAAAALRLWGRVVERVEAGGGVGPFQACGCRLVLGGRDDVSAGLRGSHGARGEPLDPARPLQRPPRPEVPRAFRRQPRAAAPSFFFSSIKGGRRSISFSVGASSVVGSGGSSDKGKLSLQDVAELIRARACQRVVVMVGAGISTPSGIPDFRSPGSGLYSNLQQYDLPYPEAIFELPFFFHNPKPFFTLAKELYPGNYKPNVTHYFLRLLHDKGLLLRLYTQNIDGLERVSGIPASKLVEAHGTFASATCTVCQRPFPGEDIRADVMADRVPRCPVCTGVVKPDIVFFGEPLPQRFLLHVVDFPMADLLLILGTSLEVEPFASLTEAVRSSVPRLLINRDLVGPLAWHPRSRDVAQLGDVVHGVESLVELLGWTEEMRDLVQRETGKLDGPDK
Description: Inhibition of recombinant human SIRT3 (118 to 399 residues) demyristoylase activity expressed in Escherichia coli at 1 uM using p53(Myr)-AMC as substrate measured after 3 hrs in presence of NAD+ and trypsin by fluorescence assay relative to control. The method in brief: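 SIRT3 at 120 nM with 50 μM p53(Myr)-AMC and 500 μM NAD⁺ in Tris-HCl pH 8.0/NaCl/DTT/Triton buffer, 0.5% DMSO, 3 h at room temperature. Trypsin (100 nM) plus nicotinamide (1 mM) then added. Fluorescence Ex 355/Em 460 nm every 5 min for 20 min at 37 °C. n = 3.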

Test [2] deals with NAD-dependent protein deacylase sirtuin-6 (Homo sapiens) (UniProt Q8N6T7). Description: Inhibition of recombinant human N-terminal polyhis-tagged SIRT6 (1 to 355 residues) defatty-acylase activity expressed in Escherichia coli at 2 uM using SFP3 as substrate measured at 5 mins interval for 60 mins in presence of NAD+ by fluorescence assay relative to control.
Another test deals with HeLa. The test is described as follows: Cytotoxicity against human HeLa cells assessed as reduction in cell viability at 50 uM measured after 72 hrs by CCK8 assay. It is filed as functional, cell-based. The method in brief:
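HeLa cells, 1.0 × 10⁴ per well on PLL-coated plates, grown overnight in DMEM with 10% FBS and penicillin/streptomycin, 37 °C, 5% CO₂. Compounds added in DMEM (2% DMSO stock), range 1.56–50 μM final, for 72 h. CCK-8 reagent then 2 h at 37 °C, absorbance read at 450 nm. DMSO control.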

The target in test [3] is T2, NAD-dependent protein deacetylase sirtuin-1 (Homo sapiens) (UniProt Q96EB6).
T2 sequence (whole entry): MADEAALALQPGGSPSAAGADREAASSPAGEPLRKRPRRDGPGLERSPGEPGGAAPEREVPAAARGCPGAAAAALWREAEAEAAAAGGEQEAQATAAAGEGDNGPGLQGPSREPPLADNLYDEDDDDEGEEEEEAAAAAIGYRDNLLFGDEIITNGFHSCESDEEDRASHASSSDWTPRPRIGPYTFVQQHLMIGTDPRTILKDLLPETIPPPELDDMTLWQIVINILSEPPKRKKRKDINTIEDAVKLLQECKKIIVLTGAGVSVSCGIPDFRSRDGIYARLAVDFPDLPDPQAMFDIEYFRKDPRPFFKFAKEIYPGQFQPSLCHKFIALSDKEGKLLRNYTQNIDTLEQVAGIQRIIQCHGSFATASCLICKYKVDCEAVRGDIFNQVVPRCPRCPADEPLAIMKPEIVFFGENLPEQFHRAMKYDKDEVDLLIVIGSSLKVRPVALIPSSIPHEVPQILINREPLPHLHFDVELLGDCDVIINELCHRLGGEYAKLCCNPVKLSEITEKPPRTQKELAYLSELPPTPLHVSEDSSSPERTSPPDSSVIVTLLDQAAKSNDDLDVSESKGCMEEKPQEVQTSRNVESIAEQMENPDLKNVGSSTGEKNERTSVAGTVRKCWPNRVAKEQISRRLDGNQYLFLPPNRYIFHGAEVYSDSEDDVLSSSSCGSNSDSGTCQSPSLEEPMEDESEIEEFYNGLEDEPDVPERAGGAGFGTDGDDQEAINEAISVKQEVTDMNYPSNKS
Description: Inhibition of recombinant human C-terminal His6-tagged SIRT1 (Met1 to Ser747 residues) defatty-acylase activity expressed in Escherichia coli at 2 uM using SFP3 as substrate measured at 5 mins interval for 60 mins in presence of NAD+ by fluorescence assay relative to control.

For test [4], the target named is T1, NAD-dependent protein deacetylase sirtuin-3, mitochondrial (Homo sapiens). The test is described as follows: Inhibition of recombinant human SIRT3 (118 to 399 residues) defatty-acylase activity expressed in Escherichia coli at 2 uM using SFP3 as substrate measured at 5 mins interval for 60 mins in presence of NAD+ by fluorescence assay relative to control. The gist of the method:
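SIRT3 at 60 nM final with 2.5 μM SFP3 and 500 μM NAD⁺ in Tris-HCl pH 8.0, 150 mM NaCl, 1 mM DTT, 0.05% Triton X-100. Final DMSO 0.2%, or 0.5% for AGK2/NAM. Fluorescence Ex 485/Em 535 nm every 5 min for 60 min at 37 °C. n = 3.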

For test [5], the target named is T2, NAD-dependent protein deacetylase sirtuin-1 (Homo sapiens). The test is described as follows: Inhibition of recombinant human C-terminal His6-tagged SIRT1 (Met1 to Ser747 residues) demyristoylase activity expressed in Escherichia coli at 1 uM using p53(Myr)-AMC as substrate measured after 3 hrs in presence of NAD+ and trypsin by fluorescence assay relative to control. The gist of the method: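 SIRT1 at 14 nM final with 50 μM p53(Myr)-AMC and 500 μM NAD⁺ in Tris-HCl pH 8.0/NaCl/DTT/Triton buffer, 0.5% DMSO, 3 h at room temperature. Trypsin (100 nM final) plus nicotinamide (1 mM final) then added. Fluorescence Ex 355/Em 460 nm read every 5 min for 20 min at 37 °C. n = 3.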

The target in test [6] is T3, NAD-dependent protein deacetylase sirtuin-2 (Homo sapiens) (UniProt Q8IXJ6).
T3 sequence (whole entry): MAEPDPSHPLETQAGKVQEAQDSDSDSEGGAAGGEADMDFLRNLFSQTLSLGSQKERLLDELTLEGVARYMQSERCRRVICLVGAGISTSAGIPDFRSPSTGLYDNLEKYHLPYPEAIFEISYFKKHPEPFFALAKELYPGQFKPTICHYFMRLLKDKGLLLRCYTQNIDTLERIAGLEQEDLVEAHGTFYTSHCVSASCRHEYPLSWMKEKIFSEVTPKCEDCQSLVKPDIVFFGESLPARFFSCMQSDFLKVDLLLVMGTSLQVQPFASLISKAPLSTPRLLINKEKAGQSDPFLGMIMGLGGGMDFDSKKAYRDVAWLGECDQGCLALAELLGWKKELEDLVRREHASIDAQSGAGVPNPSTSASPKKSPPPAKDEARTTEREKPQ
Description: Inhibition of recombinant human SIRT2 defatty-acylase activity at 2 uM using SFP3 as substrate measured at 5 mins interval for 60 mins in presence of NAD+ by fluorescence assay relative to control.

The target of test [7] is T3, NAD-dependent protein deacetylase sirtuin-2 (Homo sapiens). Description: Inhibition of recombinant human SIRT2 demyristoylase activity at 1 uM using p53(Myr)-AMC as substrate measured after 3 hrs in presence of NAD+ and trypsin by fluorescence assay relative to control.
Test [8] has the same target. The test is described as follows: Inhibition of recombinant human SIRT2 demyristoylase activity using H4K16-Myr as substrate measured after 2 hrs in presence of NAD+ by HPLC analysis. The method in brief: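 H4K16-Myr at 100 μM with 500 μM NAD⁺ and 175 nM SIRT2 in Tris-HCl pH 8.0/NaCl/Triton buffer without DTT, 0.5% DMSO, 2 h at 37 °C. Inhibitors at 0.1–10 μM; AGK2 at 50 μM, NAM at 500 μM. Stopped with HCl/MeOH. Demyristoylated H4K16 product measured by HPLC at 280 nm. Percent inhibition, n = 3.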

Test [9] has the same target. Description: Inhibition of recombinant human SIRT2 deacylation activity using H4K16-Ac as substrate measured after 30 mins in presence of NAD+ by HPLC analysis. The gist of the method: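 H4K16-Ac peptide at 100 μM with 500 μM NAD⁺ and 175 nM SIRT2 in Tris-HCl pH 8.0/NaCl/Triton buffer lacking DTT, 0.5% DMSO, 30 min at 37 °C. Inhibitors at 0.01–10 μM. Stopped with HCl in MeOH. Deacetylated product quantified by reversed-phase HPLC at 280 nm.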

Chain of NAD-dependent protein deacylase sirtuin-6 (Homo sapiens) (Q8N6T7 whole entry, the tested form may be a part): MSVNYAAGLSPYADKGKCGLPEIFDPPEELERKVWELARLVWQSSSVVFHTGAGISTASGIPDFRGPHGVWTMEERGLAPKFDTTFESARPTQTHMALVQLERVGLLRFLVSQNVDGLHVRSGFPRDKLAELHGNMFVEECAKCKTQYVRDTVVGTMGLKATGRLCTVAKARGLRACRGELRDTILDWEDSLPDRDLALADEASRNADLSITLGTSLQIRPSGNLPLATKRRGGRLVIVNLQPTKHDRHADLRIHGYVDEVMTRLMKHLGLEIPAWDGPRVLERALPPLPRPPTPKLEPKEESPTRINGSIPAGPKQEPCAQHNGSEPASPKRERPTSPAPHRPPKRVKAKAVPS

With `CCCCCCCCCCCCCC(=S)NCCCC[C@H](NC(=O)OCc1ccccc1)C(=O)Nc1ccccc1`, the inhibition is -1.2% in [1]; -3.3% in test [2]; 0.81% in test [3]; -0.9% in test [4]; 2.7% in test [5]. Also, in the test with HeLa, the outcome was Active.

For the compound `CC[C@H](C)[C@H](NC(C)=O)C(=O)N[C@@H](CCCCNC(=O)Cc1ccc(/N=N/c2ccccc2)cc1)C(=O)N[C@@H](CCCNC(=N)N)C(N)=O`, the inhibition in [2] was 28%.

In the case of `C[C@H](NC(=O)[C@H](CCCCNC(=O)Cc1ccc(/N=N/c2ccc(O)cc2)cc1)NC(=O)OCc1ccccc1)C(N)=O`, the inhibition in [1] worked out at 2.6%; in test [2], 3.8%; in test [6] it was 18%; in [7] it was 5.3%; in test [3] it was 8.8%; in test [4] it was 5.9%. In addition, the inhibition in test [5] was found to be 20%.

Take `C[C@H](NC(=O)[C@H](CCCCNC(=O)Cc1ccc(/N=N/c2ccc(OCCc3ccccc3)cc2)cc1)NC(=O)OCc1ccccc1)C(N)=O`: the inhibition in test [1] is -0.13%; in [2] it was -0.32%; in [6], 1.4%; in test [7], 2.9%; in test [3], 2%; in test [4], 7%. Besides, the inhibition in test [5] stood at 6.3%.

`C[C@H](NC(=O)[C@H](CCCCNC(=O)Cc1ccc(/N=N/c2ccc(OCc3ccccc3)cc2)cc1)NC(=O)OCc1ccccc1)C(N)=O`: the inhibition was 5.6% in test [1]; -7.4% in test [2]; 13% in test [6]; 3.2% in test [7]; 1.3% in [3]; -0.08% in test [4]. Further, the inhibition in test [5] is 2.8%.

For the compound `Cc1cc(C)nc(SCC(=O)Nc2ncc(Cc3cccc4ccccc34)s2)n1`, the inhibition in test [2] was -2.2%.

For `CC[C@H](C)[C@H](NC(=O)[C@H](CCCNC(=N)N)NC(C)=O)C(=O)N[C@@H](CCCCNC(=O)Cc1ccc(/N=N/c2ccccc2)cc1)C(=O)N[C@@H](CCCNC(=N)N)C(=O)N[C@@H](Cc1ccc(O)cc1)C(N)=O` (Ac-RIK(Phenylacetyl(4-E-phenylazo))RY-NH2), the values for the inhibition result in test [8], in [2] and in test [9] were “Dose-dependent effect”, 32% and “Dose-dependent effect”, respectively. The outcome in the test on HeLa was inactive.

`CC[C@H](C)[C@H](NC(=O)[C@H](CCCNC(=N)N)NC(C)=O)C(=O)N[C@@H](CCCCNC(=O)C(F)(F)F)C(=O)N[C@@H](CCCNC(=N)N)C(=O)N[C@@H](Cc1ccc(O)cc1)C(N)=O` (Ac-RIK(Tfa)RY-NH2): the inhibition in test [1] turned out to be 58%; in [2] it was 3.1%; in test [3], 16%; in [5], 32%.

`CC[C@H](C)[C@H](NC(=O)[C@H](CCCNC(=N)N)NC(C)=O)C(=O)N[C@@H](CCCCNC(=O)Cc1ccc(/N=N/c2ccc(N(CC)CC)cc2)cc1)C(=O)N[C@@H](CCCNC(=N)N)C(=O)N[C@@H](Cc1ccc(O)cc1)C(N)=O` (Ac-RIK(X5)RY-NH2): the inhibition in [2] was determined as 28%.

Take `CC[C@H](C)[C@H](NC(=O)[C@@H](NC(=O)[C@H](CCCCNC(=O)Cc1ccc(/N=N/c2ccccc2)cc1)NC(=O)[C@H](CC(=O)O)NC(=O)[C@H](CO)NC(C)=O)[C@@H](C)O)C(N)=O` (Ac-SDK(Phenylacetyl(4-E-phenylazo))TI-NH2): the inhibition in [1] amounted to 5.6%; in [2] it was 2.6%; in [7], 17%; in test [3], 18%; in test [4], 14%; in test [5] it was 31%.

`CC[C@H](C)[C@H](NC(=O)[C@@H](NC(=O)[C@H](CCCCNC(=O)c1ccc(/N=N/c2ccc(N(C)C)cc2)cc1)NC(=O)[C@H](CC(=O)O)NC(=O)[C@H](CO)NC(C)=O)[C@@H](C)O)C(N)=O` (Ac-SDK(X2)TI-NH2): the inhibition in test [1] is -1.1%; in test [2], 11%; in test [6], 7.8%; in test [7], 2%; in test [3] it was 8.9%; in test [4], 10%. The inhibition in test [5] is 3.2%.

As to `CC[C@H](C)[C@H](NC(=O)[C@H](CCCCNC(=O)Cc1ccc(/N=N/c2ccccc2)cc1)NC(=O)[C@@H](NC(C)=O)C(C)C)C(=O)N[C@@H](CCCCN)C(=O)N[C@@H](CCCCN)C(N)=O` (Ac-VK(Phenylacetyl(4-E-phenylazo))IKK-NH2), the inhibition in test [2] came to 0.64%.
